# In the library only some 3% were active in any assay of this set; here they are far more common.
# S1P1 ag pot = activates or potentiates agonism at human S1P1 receptor; S1P1 CRE-bla cells, forskolin, beta-lactamase FRET, potentiator mode; S1P1 agonist co-added at EC20, 2 nM; 100% = saturating reference agonist, 0% = basal; activation, % at 9.5 µM; AID 449; 0.57% of 56,000 active;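 active = activation above a cutoff set at the mean activation of all tested compounds plus 3 SD, cut at about 54% in these data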;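 note: forskolin at 4 µM as EC80 and the EC20 agonist is SEW2871; 100% = SEW2871 at its EC100 plus forskolin at EC80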
# HTR1E antagonist = antagonists of human 5-HT1E serotonin receptor | P28566 | CHO 5-HT1E Ga15 NFAT-bla reporter, FRET, antagonist | inhibition, % at 6 µM | 0.99% of 65,000 active;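 active = inhibition above a set limit, the mean inhibition across every tested compound plus 3 SD, cut at about 29% in these data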;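 note: signal is the 460 over 535 nm emission ratio of beta-lactamase substrate; 0% = agonist plus DMSO wells and 100% = wells without agonist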
# 5HT1E ag = agonists of human 5-HT1E serotonin receptor; 0.69% of 65,000 active; AID 574; P28566; CHO 5-HT1E Ga15 NFAT-bla reporter, FRET; 0% DMSO wells, 100% control agonist wells; activation, % at 6 µM;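 active = activation above a set limit, the screen-wide mean activation plus 3 SD, cut at about 8.5% in these data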;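 note: 100% = positive control agonist at 1 µM giving full maximal response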
# HTR1A agonist = 5-HT1a (human) receptor agonism | P08908 | CHO 5-HT1a Ga15 NFAT-bla reporter, FRET ratio; 0% basal, 100% maximal reference agonist | activation, % at 10 µM | 0.56% of 65,000 active;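 active = activation above the screen-wide mean activation plus 3 SD, cut at about 19% in these data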;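 note: 0% = DMSO wells and 100% = 5-CT at EC100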
# 5HT1a antag = blocks the human serotonin 5-HT1a receptor | CHO 5-HT1a Ga15 NFAT-bla reporter, antagonist mode | 0.68% of 62,000 active | inhibition, % at 10 µM | P08908;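 active = inhibition above the mean of all tested compounds plus 3 SD, cut at about 43% in these data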;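 note: receptor stimulated by 5-CT agonist at 100 nM near EC80; beta-lactamase reporter measured by ratiometric fluorescence of a cleavable substrate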
# S1P3 ag = agonists of human S1P3 receptor; Q99500; S1P3 NFAT-BLA reporter cells, agonism, FRET ratio; relative to 1 µM S1P, basal subtracted; activation, % at 4.5 µM; 0.1% of 60,000 active;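 active = activation above the screen-wide mean plus 3 SD, cut at about 4.5% in these data, passing the limit was not always enough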
# Target sequence (Q99500 whole entry, looked up): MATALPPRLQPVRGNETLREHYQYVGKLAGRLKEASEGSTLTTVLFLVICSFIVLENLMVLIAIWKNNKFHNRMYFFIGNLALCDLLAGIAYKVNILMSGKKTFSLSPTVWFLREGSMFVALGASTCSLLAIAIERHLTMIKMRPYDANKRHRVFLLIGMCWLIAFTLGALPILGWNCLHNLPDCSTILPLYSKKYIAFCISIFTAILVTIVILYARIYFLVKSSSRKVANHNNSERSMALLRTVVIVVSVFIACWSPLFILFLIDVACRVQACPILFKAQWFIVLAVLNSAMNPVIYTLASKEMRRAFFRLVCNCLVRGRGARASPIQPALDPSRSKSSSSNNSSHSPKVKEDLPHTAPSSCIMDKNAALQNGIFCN
#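 Assay system: stable CHO line with human S1P3, Gα16, NFAT-BLA reporter; Detection: FRET β-lactamase substrate fluorescence, excitation 405 nm, 460/535 nm emission ratio, background-subtracted; Read-out: percent activation versus median 1 µM S1P response, basal-subtracted, per plate; Incubation: cells plated overnight, compound 4 h 37 °C, substrate 2 h RT.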
# * marks the source's active call; other numbers are inactive results; · = no result given.
SMILES,S1P1 ag pot,HTR1E antagonist,5HT1E ag,HTR1A agonist,5HT1a antag,S1P3 ag
CCN1CCN(C(=O)CS(=O)Cc2nc(-c3ccc(OC)cc3)oc2C)CC1 (configuration not stated),2.0,-4.1,0.3,-2.7,-10.2,-0.6
CNS(=O)(=O)c1cccc(C(=O)OC2CCCCC2=O)c1 (configuration not stated),-15.3,-18.7,0.3,-0.4,-14.7,0.2
O=C(c1ccccc1)c1cc2ccccc2o1,-22.8,-6.5,-0.3,-2.1,-10.5,-0.6
O=C(CSc1nnc(Cn2nnc3ccccc32)o1)N(Cc1ccc(F)cc1)c1ccccc1,67.9*,16.7,0.4,-0.8,5.0,-1.6
CCC1CCCCN1C(=O)Cn1c(C(=O)OC)cc2ccsc21 (configuration not stated),7.0,12.0,-0.9,-0.5,25.3,-1.2
Nc1nonc1C(=O)NCCNCc1cc(Br)ccc1OCc1ccccc1F,77.9*,12.1,0.4,-1.1,51.9*,-2.4
COc1ccc(-c2nc(-c3ccc(NC(=O)c4ccncc4)cc3)no2)cc1OC,122.7*,28.8*,1.2,-0.4,42.7*,-0.4
CCOC(=O)c1cc2sccc2n1CC(=O)c1ccc2c(c1)OCCO2,25.1,-0.9,21.6*,-0.8,18.6,-1.5
CCOC(=O)c1c(C)[nH]c(C(C)=O)c1C,-25.6,5.3,0.1,-0.6,-11.3,-0.9
Cc1nn(-c2ccc(F)cc2)c2nc(N)c(C#N)c(-c3cccs3)c12,24.4,35.5*,-1.7,3.4,29.1,-0.2
Cc1oc(-c2ccccc2)nc1Cn1cccc1C1=NC(c2ccccc2)CO1 (configuration not stated),103.5*,4.2,-0.2,-0.3,31.6,-0.6
COc1ccc(NC(=O)c2cc(-c3cccs3)on2)cc1OC,56.4*,-4.7,0.1,-1.8,-3.7,0.1
CCCCCOC(=O)Cn1c(SCC(=O)Nc2ccccc2)nc2c1c(=O)[nH]c(=O)n2C,-0.7,2.2,9.7*,-0.8,-6.7,0.8
Cc1cc(NC(=O)CSc2nc(-c3ccco3)cc(C(F)(F)F)n2)no1,3.7,67.7*,-1.8,-1.1,59.1*,-0.9
Cc1c(C(=O)N2CCCC2)oc2c1-c1[nH]ncc1CC2,-16.1,-1.9,1.4,0.4,-19.2,-0.7
CC(=O)c1ccc(N2CCN(C(=O)c3ccc(OCc4c(C)noc4C)cc3)CC2)cc1,6.3,5.3,0.1,-1.6,-1.9,0.7
COc1ccc(-c2cc(C(=O)NC3CCCC3)no2)cc1OC,73.8*,3.3,-0.6,-3.2,1.8,-1.8
COc1ccccc1NC(=O)C1CC(=O)OC1c1ccccc1 (configuration not stated),2.5,-5.2,-0.1,-3.6,6.4,0.4
CCCCCNC(=O)c1c(N)n(/N=C/c2ccco2)c2nc3ccccc3nc12,-6.6,-15.7,0.9,3.1,·,-0.9
CCn1c(=S)sc2c(=O)n(-c3ccccc3)c(SCC(=O)NCc3ccco3)nc21,·,-1.7,-0.3,-0.6,22.0,·
CCCOC(=O)c1ccc(Oc2cn[nH]c2-c2ccc(OC)cc2O)cc1,36.2,25.7,-0.6,-0.1,45.9*,-1.2
N#Cc1ccc(CSc2nnc(NC(=O)CN3C(=O)C4CC=CCC4C3=O)s2)cc1 (configuration not stated),-10.7,-1.8,0.3,-0.5,12.9,0.0
CC(CC1C(C#N)=C(N)SC(N)=C1C#N)c1ccccc1 (configuration not stated),-10.4,-1.8,1.0,0.0,5.6,-0.1
CCOc1ccccc1N1CCN(CC(O)COc2ccc3c(C)cc(=O)oc3c2)CC1 (configuration not stated),·,5.6,-0.1,5.3,89.1*,·
O=c1cc(-c2ccccc2)c2ccc(O)c(CN3CCCCC3)c2o1,2.4,15.1,-0.3,-0.7,6.1,-1.0
SMILES,S1P1 ag pot,HTR1E antagonist,5HT1E ag,HTR1A agonist,5HT1a antag,S1P3 ag
COc1ccc(C2=NOC(C(=O)NCc3ccc(F)cc3)C2)cc1OC (configuration not stated),8.4,69.8*,-0.1,-2.4,33.5,1.1
Cc1ccc(C)c(NC(=O)CSc2nc3c(c(=O)n2C)SC(C)C3)c1 (configuration not stated),-9.3,3.8,0.9,2.5,-4.3,-0.5
COc1ccc(OC)c(NC(=O)c2nnn(Cc3ccccc3C)c2N)c1,·,22.9,1.7,0.3,17.4,·
CN1C(=S)SC(C)(C)C1(C)NO (configuration not stated),15.5,19.7,-0.4,-7.8,15.4,-2.0
Cc1ccc(C(C)C)c(OCc2ccc(-c3nnco3)cc2)c1,97.9*,16.1,-1.2,-1.4,10.0,-1.6
Cc1ccccc1CN1C(=O)C2(OCCCO2)c2ccccc21,·,-3.2,0.2,-0.1,10.6,·
Cc1cccc(N2CCN(CCNC(=O)c3cc4c(s3)CS(=O)(=O)C4)CC2)c1C,·,-5.4,12.8*,36.5*,41.6,·
CCN(CC)CCOC(=O)c1cccc(Cl)c1,-4.7,6.3,2.0,-4.1,16.7,-1.6
O=c1c2cc(N3CCOCC3)ccc2[nH]c(=S)n1CCCN1CCCC1,·,-7.8,9.6*,-0.8,4.0,·
NC(=O)c1cc2ccc(O)cc2oc1=NCc1ccccc1,-152.6,-21.8,25.8*,85.9*,-207.0,3.1
O=C(Nc1ccc(C(F)(F)F)cc1)C1CCCN1S(=O)(=O)c1cccc2cccnc12 (configuration not stated),66.0*,9.8,-1.2,-1.9,-1.8,0.3
CC1CCN(C(=O)CSc2nc3cccnc3n2C)CC1,-2.4,5.5,-1.1,89.2*,-12.1,-0.9
COc1cc(C2=NOC(C(=O)NCc3ccc(F)cc3)C2)cc(OC)c1OC (configuration not stated),-14.8,69.8*,0.1,-1.6,55.6*,-0.1
COCCN(C(=O)CCC(=O)Nc1cccnc1)C(C(=O)NC1CCCCC1)c1ccccc1 (configuration not stated),7.1,-0.7,0.3,-1.3,3.6,-2.2
OC1CCCN(c2c3c(nc4cc(-c5cccc(Cl)c5)nn24)CCC3)C1 (configuration not stated),·,38.2*,-0.7,1.1,7.3,·
CC(=O)Oc1ccc2cc(-c3nc4ccccc4n3C)c(=O)oc2c1,-16.8,33.4*,21.2*,89.2*,-54.0,5.7*
CCOC(=O)Nc1ccc2c(c1)N(C(=O)CCN1CCOCC1)c1ccccc1S2,-28.7,7.5,0.4,-0.8,2.2,-0.9
O=C(c1ccco1)N1CCC(c2ccccc2)C1 (configuration not stated),-1.1,1.4,0.5,0.1,-10.3,-0.3
COc1cc(C)c(S(=O)(=O)N2CCOCC2)cc1C(C)C,-36.9,1.4,0.0,-2.0,2.8,-0.6
CCOc1ccc(-c2nnc(-c3cccs3)o2)cc1OCC,103.5*,-7.5,0.5,1.1,-4.6,0.1
COc1ccc(-c2noc(-c3cc(C)cc(C)c3)n2)cc1OC,105.6*,-7.0,0.2,-1.5,6.0,0.1

# Source: PubChem BioAssay (The Scripps Research Institute Molecular Screening Center)
